What was measured:
[1] = Negative chronotropic activity in guinea pig right atrium assessed as decrease in atrial rate at 50 uM relative to control; type: functional, Cavia porcellus, Cardiac atrium; design: scale not given: the % may be the effect or the level left
Procedure, shortened: (§1)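 Spontaneously beating guinea pig right atria in PSS at 35 °C, pH 7.4, 95% O2-5% CO2, pretreatment rate 170-195 beats/min. Cumulative concentrations 0.1-100 μM, each added at steady state, DMSO ≤0.3%. Reported as % decrease in atrial rate vs control, n = 6-8.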

[2] = Negative inotropic activity in guinea pig left atrium assessed as decrease in atrial tension at 10 uM relative to control; type: functional, Cavia porcellus, Cardiac atrium; design: scale not given: the % may be the effect or the level left
Procedure, shortened: (§2)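 Isolated guinea pig left atria paced at 1 Hz (0.6-0.8 ms pulses, about 50% threshold voltage) in PSS at 35 °C, pH 7.4, gassed 95% O2-5% CO2. Isometric tension recorded after 45-60 min stabilization. Cumulative concentrations 0.1-100 μM, DMSO ≤0.3%. Reported as % decrease in developed tension vs control (n = 4-6). EC50 by Probit analysis (n = 6-8), not calculated when maximum effect was <50%.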

[3] = target: T1, Voltage-gated L-type calcium channel (Rattus norvegicus, UniProt P22002+Q02485+P27732); test: Blockade of L-type calcium channel in Wistar rat tail artery smooth muscle cells assessed as inhibition of peak L-type barium current by whole cell patch clamp method
Aorta [4] = test: Vasorelaxant activity in 80 mM K+-depolarized guinea pig thoracic aortic strip assessed as inhibition of calcium-induced contraction; type: functional, tissue-based; conditions: Cavia porcellus
Procedure, shortened: (§3)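 Helicoidal guinea pig aortic strips in PSS at 35 °C, contracted with 80 mM KCl (equimolar substitution for Na+), plateau reached in about 45 min. Cumulative concentrations 0.1-500 μM in DMSO vehicle. Reported as % inhibition of contraction. IC50 by Probit analysis from log concentration-response curves (n = 6-8), not calculated when maximum effect was <50%.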

[5] = Negative inotropic activity in guinea pig left atrium assessed as decrease in atrial tension; type: functional, tissue-based; conditions: Cavia porcellus, Cardiac atrium; procedure, shortened: as §2
Aorta [6] = test: Vasorelaxant activity in 80 mM K+-depolarized guinea pig thoracic aortic strip assessed as inhibition of calcium-induced contraction at 100 uM; type: functional, Cavia porcellus; procedure, shortened: as §3
Ileum [7] = test: Muscle relaxant activity in 80 mM K+-depolarized guinea pig ileum longitudinal smooth muscle assessed as inhibition of calcium-induced contraction at 5 uM; type: functional, Cavia porcellus
Procedure, shortened: (§4)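 Guinea pig ileum longitudinal smooth muscle, 2 cm segments under 300-400 mg resting tension. Isometric recording in PSS, washed every 20 min for 1 h, then depolarized with 80 mM K+. Compounds added cumulatively in DMSO. Reported as % inhibition of calcium-induced contraction. IC50 from log concentration-response curves by Probit analysis.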

Ileum [8] = test: Muscle relaxant activity in 80 mM K+-depolarized guinea pig ileum longitudinal smooth muscle assessed as inhibition of calcium-induced contraction; type: functional, tissue-based; conditions: Cavia porcellus; procedure, shortened: as §4
Ileum [9] = test: Muscle relaxant activity in 80 mM K+-depolarized guinea pig ileum longitudinal smooth muscle assessed as inhibition of calcium-induced contraction at 10 uM; type: functional, Cavia porcellus; procedure, shortened: as §4
[10] = Negative chronotropic activity in guinea pig right atrium assessed as decrease in atrial rate at 100 uM relative to control; type: functional, Cavia porcellus, Cardiac atrium; design: scale not given: the % may be the effect or the level left; procedure, shortened: as §1
[11] = Negative inotropic activity in guinea pig left atrium assessed as decrease in atrial tension at 100 uM relative to control; type: functional, Cavia porcellus, Cardiac atrium; design: scale not given: the % may be the effect or the level left; procedure, shortened: as §2
[12] = target: T1, Voltage-gated L-type calcium channel; test: Displacement of [3H]diltiazem from […] binding site of L-type calcium channel in Wistar rat cardiomyocytes by liquid scintillation counting; type: cell-based
Procedure, shortened: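 Thawed rat cardiomyocytes (200 μg), isolated by collagenase/dispase perfusion and pooled from at least two animals. Incubated with 5 nM [3H]diltiazem and unlabeled ligand (0.1 nM to 100 μM) in 50 mM Tris pH 7.4, 25 °C, 90 min. Reaction stopped by filtration through PEI-soaked GF/B filters, then scintillation counting. Nonspecific binding defined with 100 μM diltiazem. Run in triplicate; sigmoidal fit of % specific binding.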

[13] = Ratio of diltiazem EC50 to compound EC50 for negative inotropic activity in guinea pig left atrium; type: functional, Cavia porcellus, Cardiac atrium
Aorta [14] = test: Ratio of compound IC50 to diltiazem IC50 for vasorelaxant activity in 80 mM K+-depolarized guinea pig thoracic aortic strip; type: functional, Cavia porcellus

IC50 [3] [nM] | IC50 (Aorta [4]) [nM] | EC50 [5] [nM] | IC50 (Ileum [8]) [nM] | inhibition (INH) [12] | inhibition (INH) ([3]; rat) | Structure (SMILES) | Activity [1] [%] | Activity [2] [%] | inhibition (INH) (Aorta [6]) [%] | inhibition (INH) (Ileum [7]) [%] | inhibition (INH) (Ileum [9]) [%] | Activity [10] [%] | Activity [11] [%] | Ratio EC50 [13] | Ratio IC50 (Aorta [14])
22200 | 5160 | 450 | 2060 |  |  | O=S(=O)(c1ccc(Cl)cc1)N1CCC[C@H]1c1cccs1 | 7 | 96 | 83 | 69 |  |  |  |  | 
 |  | 70 |  |  |  | CCO[C@@]1(c2ccc(Br)cc2)SC=C(C)n2c1noc2=O |  |  | 11 |  | 3 | 16 |  |  | 
27100 |  | 230 | 1070 |  |  | O=S(=O)(c1ccc(Cl)cc1)N1CCC[C@@H]1c1cccs1 | 10 |  | 24 | 94 |  |  | 98 |  | 
 | 17700 |  | 4320 | Dose-dependent effect |  | C=CCN(c1ccccc1)S(=O)(=O)c1ccc(Cl)cc1 |  |  | 54 |  | 83 | 5 |  | 2.5 | 6.8
 |  |  | 14800 |  |  | CSC1=NCCCN1S(=O)(=O)c1ccc(Cl)cc1 |  |  | 57 |  | 83 | 5 |  |  | 9.7
23500 |  |  | 1180 |  | Dose-dependent effect | O=S(=O)(c1ccc(Cl)cc1)N1CCCC1c1cccs1 (racemic) | 4 |  | 74 | 90 | 90 | 4 |  | 2.5 | 2.2
 | 2600 | 790 |  |  |  | COc1ccc([C@@H]2Sc3ccccc3N(CCN(C)C)C(=O)[C@@H]2OC(C)=O)cc1 [DILTIAZEM] |  |  | 88 |  | 98 |  |  |  | 

Source: ChEMBL document CHEMBL1154353, “Stereoselective behavior of the functional diltiazem analogue 1-[(4-chlorophenyl)sulfonyl]-2-(2-thienyl)pyrrolidine, a new L-type calcium channel blocker” (J Med Chem, 2009)
